Reference: PubChem BioAssay
Results filed as inconclusive are left out. Activity calls are given as the source filed them.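 How the source made its calls, unless noted: active means RAM network inhibition above 8.4% in each of two replicates, 3 SD over the compound average; inconclusive means above 8.4% inhibition in only one replicate; inactive means 8.4% inhibition or less in each replicate.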

Experiments:
[1] = OD615 S. cerevisiae growth inhibition, permissive medium, pilot counter-assay, permissive growth control for S. cerevisiae lifespan shortening project (AID 705;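 active means growth inhibition above 25% in both replicates, a cutoff set 3 SD above the mean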); details: OD615, 24 h, at 10 µM, stronger effect = higher value
In short: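 System – S. cerevisiae with engineered DeaD lifespan system · Buffer or medium – SC raffinose/galactose permissive medium · Schedule – cells pre-grown 4 h, then 24 h compound exposure, 30 °C humidified · Technique – culture turbidity as optical density at 615 nm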

[2] = Restrictive medium S. cerevisiae growth inhibition, OD615, pilot screen of yeast lifespan reduction project, restrictive growth control (AID 706;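 active means growth inhibition above a set limit, 3 SD over mean compound inhibition, in both replicates, cut at about 43% in these data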;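 further: modified DeaD lifespan yeast strain shifted to restrictive glucose medium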); details: OD615, 48 h, at 10 µM, stronger effect = higher value
In short: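 Material: engineered S. cerevisiae DeaD strain / Medium: glucose-based CSMM-D restrictive medium / Compound: single dose of 10 µM compound final, 0.25% DMSO / Timing: 4 h pre-incubation, 48 h exposure at 30 °C / Technique: OD615 absorbance reading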

[3] = viability gain of MRP-1-high H69AR cells under doxorubicin, pilot screen, MRP-1 activator project, CellTiter-Glo, duplicate (AID 807;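 active means viability increase at or above a cutoff of the median across tested compounds plus 3 SD, cut at about 8.5% in these data, passing the limit was not always enough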;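 further: compound pretreatment 18-22 h then 72 h combined with doxorubicin; 0% = doxorubicin alone and 100% = vehicle without doxorubicin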); details: H69AR viability with doxorubicin, CellTiter-Glo luminescence; at 10 µM; stronger effect = higher value
[4] = growth suppression of beta-catenin knockout HCT116, pilot screen, human colon tumor cells (AID 823;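 active means cell viability at or below a set limit in both duplicate runs, the limit being the all-compound median minus 4 SD, cut at about 23% in these data, passing the limit was not always enough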;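 further: 0% = wells killed by 20 µM Hyamine and 100% = untreated DMSO cell wells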); details: CellTiter-Glo, 60 h, at 10 µM, stronger effect = lower value
[5] = growth suppression of PTEN-deleted HCT116, pilot screen, cell-based, HCT116 clonal line, CellTiter-Glo (AID 824;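 active means viability at or below 27.92% in each of two runs, the all-compound median minus 4 SD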;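 further: 0% = 20 µM Hyamine control and 100% = vehicle cell control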); details: 60 h, at 10 µM, stronger effect = lower value
[6] = inhibitors of the yeast RAM network, pilot screen, dse1pr::URA3 reporter, 5-FOA selection (AID 869;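 active means inhibition over a set limit, the all-compound mean plus 3 SD, in both replicate runs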;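 further: 0% = DMSO wells with no growth and 100% = 10 µM 1-NA-PP1 with full growth; RAM network block rescues cells from 5-FOA so hits raise OD615 growth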); details: S. cerevisiae dse1pr::URA3 5-FOA growth, OD615, 2 d; at 10 µM; stronger effect = higher value; strain carries analog-sensitive mutant Cbk1 kinase
[7] = RAM signaling pathway blockade in yeast – S. cerevisiae, Pdr1DBD-CYC8 efflux-inhibited sensitized strain, primary screen (AID 1298);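 further: 0% = DMSO untreated cells without growth and 100% = 10 µM 1-NA-PP1 full growth; higher means more yeast growth rescued from 5-FOA killing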; details: S. cerevisiae cbk1-as DSE1-URA3 strain, 5-FOA growth OD615, 2 d; at 50 µM; stronger effect = higher value

COc1cc(C2C(C(N)=O)=C(C)Nc3nc(CCCO)nn32)cc(OC)c1OC (stereo unspecified)
inactive: growth inhibition [1] -3.16% | growth inhibition [2] -9.14% | viability increase [3] -0.36% | viability [4] 101% | viability [5] 95% | inhibition [6] 0.785% | RAM network inhibition [7] 0.15%

COC(=O)c1ccc(NC(=O)Cn2nc(SC)n(N)c2=S)cc1
inactive: growth inhibition [1] -11.2% | growth inhibition [2] -14.1% | viability increase [3] -0.99% | viability [4] 98% | viability [5] 99.3% | inhibition [6] 1.85% | RAM network inhibition [7] 7.07%

CCOC(=O)CSC1=C(C#N)C(c2ccc(Cl)cc2)CC(=O)N1 (stereo unspecified)
inactive: growth inhibition [1] -15.6% | growth inhibition [2] -15.6% | viability increase [3] 0.52% | viability [4] 87.8% | viability [5] 82.5% | inhibition [6] 0.69% | RAM network inhibition [7] 0.53%

CCC(C)NC(=O)C1CCN(S(=O)(=O)c2cccc3cccnc23)CC1 (stereo unspecified)
inactive: growth inhibition [1] -3.39% | growth inhibition [2] 1.06% | viability increase [3] 0.26% | viability [4] 108% | viability [5] 101% | inhibition [6] 2.05% | RAM network inhibition [7] 4.76%

COc1ccc(-c2noc(Cc3cccs3)n2)cc1
inactive: growth inhibition [1] 0.04% | growth inhibition [2] 3.45% | viability increase [3] -2.47% | viability [4] 102% | viability [5] 93.3% | inhibition [6] 2.76% | RAM network inhibition [7] 4.89%

COc1ccccc1N1CCN(C(=O)COc2ccc(C)cc2Br)CC1
inactive: growth inhibition [1] -7.34% | growth inhibition [2] -9.51% | viability increase [3] -1.4% | viability [4] 83.5% | viability [5] 72.4% | inhibition [6] -0.16% | RAM network inhibition [7] 2.61%

COc1cccc(-c2nc(CS(=O)CC(=O)NC3CCCC3)c(C)o2)c1 (stereo unspecified)
inactive: growth inhibition [1] -7.39% | growth inhibition [2] 1.47% | viability increase [3] -2.4% | viability [4] 90.3% | viability [5] 95.6% | inhibition [6] 1.09% | RAM network inhibition [7] 1.25%

COc1ccc(C2C(C(=O)N3CCCCC3)c3ccccc3C(=O)N2C)cc1 (stereo unspecified)
inactive: growth inhibition [1] -2.93% | growth inhibition [2] -8.27% | viability increase [3] -2.9% | viability [4] 92.3% | viability [5] 91.2% | inhibition [6] 0.375% | RAM network inhibition [7] 2.69%

COc1ccc(OC)c(CCNC(=O)Cn2sc3nc(C)cc(C)c3c2=O)c1
inactive: growth inhibition [1] 18.3% | viability increase [3] -8.04% | inhibition [6] 1.38% | RAM network inhibition [7] 11.3%
active: growth inhibition [2] 70.4% | viability [4] 2.27% | viability [5] 4.4%

O=C(C1CCC(CNc2c(N3CCCCC3)c(=O)c2=O)CC1)N1CCCCC1 (stereo unspecified)
inactive: growth inhibition [1] -8.65% | growth inhibition [2] -19.7% | viability increase [3] -1.79% | viability [4] 94.3% | viability [5] 93.6% | inhibition [6] 1.09% | RAM network inhibition [7] 7.26%

Cn1c(C(=O)NCCCN2CCOCC2)cc2c(=O)n(C)c3ccccc3c21
inactive: growth inhibition [1] 0.23% | growth inhibition [2] -0.345% | viability increase [3] -4.09% | viability [4] 100% | viability [5] 91.5% | inhibition [6] 1.67% | RAM network inhibition [7] -0.72%

CCN(CC)c1ccc(NC(=O)COc2ccc(C)cc2)cc1
inactive: growth inhibition [1] -8.23% | growth inhibition [2] -15.4% | viability increase [3] 0.42% | viability [4] 93.6% | viability [5] 85.3% | inhibition [6] 0.255% | RAM network inhibition [7] 0.45%

Cc1cc(=O)oc2c(N)c(O)ccc12
inactive: growth inhibition [1] -4.57% | growth inhibition [2] -11.6% | viability increase [3] -4.95% | viability [4] 101% | viability [5] 98.5% | inhibition [6] 0.53% | RAM network inhibition [7] 1.88%

CC1(C)CC2CC(C)(CN2C(=O)C23CCC(C)(C(=O)O2)C3(C)C)C1 (stereo unspecified)
inactive: growth inhibition [1] -6.75% | growth inhibition [2] -1.53% | viability increase [3] -1.13% | viability [4] 92.5% | viability [5] 91.1% | inhibition [6] 2.16% | RAM network inhibition [7] 4%

O=C(CC1SC(=Nc2ccccc2)N(CCCCO)C1=O)NCc1ccccc1 (stereo unspecified)
inactive: growth inhibition [1] -5.1% | growth inhibition [2] -5.89% | viability increase [3] -2.74% | viability [4] 89.5% | viability [5] 86.4% | inhibition [6] 0.065% | RAM network inhibition [7] 5.21%

COc1ccc(C(=O)Nc2cc(-c3nn4c(C)nnc4s3)ccc2C)cc1
inactive: growth inhibition [1] 8.96% | growth inhibition [2] 33.2% | viability increase [3] -5.02% | viability [4] 98.3% | viability [5] 88.2% | inhibition [6] 1.27% | RAM network inhibition [7] 2.75%

Cc1ccc(-c2nn3c(C)nnc3s2)cc1NC(=O)COc1ccc(Cl)cc1
inactive: growth inhibition [1] -4.13% | growth inhibition [2] 25.3% | viability increase [3] -1.1% | viability [4] 93.8% | viability [5] 90.8% | inhibition [6] 2.17% | RAM network inhibition [7] 6.41%

CCc1ccc(N(CC(=O)NC2CCCCC2)S(=O)(=O)c2c(C)noc2C)cc1
inactive: growth inhibition [1] -9.43% | growth inhibition [2] -2.85% | viability increase [3] -1.23% | viability [4] 92.2% | viability [5] 92.3% | inhibition [6] 2.05% | RAM network inhibition [7] 4.91%

CCOC(=O)N1CCN(C(=O)Cc2ccc(Cl)cc2)CC1
inactive: growth inhibition [1] 3.9% | growth inhibition [2] -5.01% | viability increase [3] -1.27% | viability [4] 99.2% | viability [5] 95.3% | inhibition [6] 2.03% | RAM network inhibition [7] 6.67%

CCOC(=O)N1CCC(N2Cc3cccc(C(=O)Nc4ccc(OC)c(OC)c4)c3C2=O)CC1
inactive: growth inhibition [1] -7.4% | growth inhibition [2] -0.92% | viability increase [3] -3.99% | viability [4] 66.2% | viability [5] 66.8% | inhibition [6] 2.03% | RAM network inhibition [7] 1.98%

COc1ccccc1N(CC(N)=O)S(=O)(=O)c1ccc(C)cc1
inactive: growth inhibition [1] 0.675% | growth inhibition [2] -2.73% | viability increase [3] -1.48% | viability [4] 98.2% | viability [5] 98% | inhibition [6] 0.21% | RAM network inhibition [7] 3.22%

CN(Cc1ccccc1)S(=O)(=O)c1ccc2[nH]c(=O)oc2c1
inactive: growth inhibition [1] -17.3% | growth inhibition [2] -30.6% | viability increase [3] -0.12% | viability [4] 109% | viability [5] 96% | inhibition [6] 0.425% | RAM network inhibition [7] 5.4%

CC(c1ccccc1)C1C(C#N)=C(N)OC2=C1C(=O)CCC2 (stereo unspecified)
inactive: growth inhibition [1] -19% | growth inhibition [2] -12.4% | viability increase [3] -0.93% | viability [4] 88% | viability [5] 91.3% | inhibition [6] 3.24% | RAM network inhibition [7] 1.95%
